Assay results from ChEMBL document CHEMBL4152256, “Structure-activity relationship of new antimalarial 1-aryl-3-susbtituted propanol derivatives: Synthesis, preliminary toxicity profiling, parasite life cycle stage studies, target exploration, and targeted delivery” (Eur J Med Chem, 2018).

What was measured:
[1] = Genotoxicity in Salmonella typhimurium TA1535 harboring pSK1002 assessed as survival at 0.063 mg/ml in presence of Sprague-Dawley rat liver S9 fraction after by SOS/umu assay relative to control; format: toxicity, organism-based; conditions: salmonella enterica subsp. enterica serovar typhimurium, read-out: Survival
[2] = Genotoxicity in Salmonella typhimurium TA1535 harboring pSK1002 assessed as survival at 0.016 mg/ml in absence of Sprague-Dawley rat liver S9 fraction after by SOS/umu assay relative to control; format: toxicity, organism-based; conditions: salmonella enterica subsp. enterica serovar typhimurium, read-out: Survival
[3] = Genotoxicity in Salmonella typhimurium TA1535 harboring pSK1002 assessed as survival at 0.004 mg/ml in presence of Sprague-Dawley rat liver S9 fraction after by SOS/umu assay relative to control; format: toxicity, organism-based; conditions: salmonella enterica subsp. enterica serovar typhimurium, read-out: Survival
[4] = Genotoxicity in Salmonella typhimurium TA1535 harboring pSK1002 assessed as umu gene induction at 0.008 mg/ml in presence of Sprague-Dawley rat liver S9 fraction after by SOS/umu assay relative to control; format: toxicity, organism-based; conditions: salmonella enterica subsp. enterica serovar typhimurium, read-out: FC
[5] = Genotoxicity in Salmonella typhimurium TA1535 harboring pSK1002 assessed as survival at 0.031 mg/ml in presence of Sprague-Dawley rat liver S9 fraction after by SOS/umu assay relative to control; format: toxicity, organism-based; conditions: salmonella enterica subsp. enterica serovar typhimurium, read-out: Survival
Plasmodium falciparum [6] = assay: Antiplasmodial activity against multidrug-resistant Plasmodium falciparum FCR-3 by [3H]-hypoxanthine incorporation assay; format: functional, organism-based, FCR-3/Gambia; conditions: Plasmodium falciparum, FCR-3/Gambia
Procedure, shortened: (§1)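 Blood-stage P. falciparum 3D7 and FCR-3 were tested by a modified [3H]-hypoxanthine incorporation assay. Chloroquine was the reference in all runs.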

[7] = Genotoxicity in Salmonella typhimurium TA1535 harboring pSK1002 assessed as umu gene induction at 0.125 mg/ml in absence of Sprague-Dawley rat liver S9 fraction after by SOS/umu assay relative to control; format: toxicity, organism-based; conditions: salmonella enterica subsp. enterica serovar typhimurium, read-out: FC
[8] = Genotoxicity in Salmonella typhimurium TA1535 harboring pSK1002 assessed as survival at 0.008 mg/ml in absence of Sprague-Dawley rat liver S9 fraction after by SOS/umu assay relative to control; format: toxicity, organism-based; conditions: salmonella enterica subsp. enterica serovar typhimurium, read-out: Survival
[9] = Genotoxicity in Salmonella typhimurium TA1535 harboring pSK1002 assessed as survival at 0.004 mg/ml in absence of Sprague-Dawley rat liver S9 fraction after by SOS/umu assay relative to control; format: toxicity, organism-based; conditions: salmonella enterica subsp. enterica serovar typhimurium, read-out: Survival
[10] = Genotoxicity in Salmonella typhimurium TA1535 harboring pSK1002 assessed as survival at 0.125 mg/ml in absence of Sprague-Dawley rat liver S9 fraction after by SOS/umu assay relative to control; format: toxicity, organism-based; conditions: salmonella enterica subsp. enterica serovar typhimurium, read-out: Survival
[11] = Genotoxicity in Salmonella typhimurium TA1535 harboring pSK1002 assessed as umu gene induction at 0.031 mg/ml in absence of Sprague-Dawley rat liver S9 fraction after by SOS/umu assay relative to control; format: toxicity, organism-based; conditions: salmonella enterica subsp. enterica serovar typhimurium, read-out: FC
[12] = Genotoxicity in Salmonella typhimurium TA1535 harboring pSK1002 assessed as umu gene induction at 0.031 mg/ml in presence of Sprague-Dawley rat liver S9 fraction after by SOS/umu assay relative to control; format: toxicity, organism-based; conditions: salmonella enterica subsp. enterica serovar typhimurium, read-out: FC
[13] = Genotoxicity in Salmonella typhimurium TA1535 harboring pSK1002 assessed as survival at 0.001 mg/ml in absence of Sprague-Dawley rat liver S9 fraction after by SOS/umu assay relative to control; format: toxicity, organism-based; conditions: salmonella enterica subsp. enterica serovar typhimurium, read-out: Survival
[14] = Selectivity index, ratio of CC50 for human HepG2A16 cells by MTT assay to IC50 for multidrug-resistant Plasmodium falciparum FCR-3; format: toxicity; conditions: for selectivity ratio: HepG2A16 cells, read-out: Ratio CC50/IC50
Procedure, shortened: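 HepG2-A16 human hepatoma cells were tested by MTT viability assay to give CC50. Blood-stage activity was measured against the multidrug-resistant P. falciparum FCR-3 strain by [3H]-hypoxanthine incorporation to give IC50. SI = CC50 HepG2 / FCR-3 IC50.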

[15] = Genotoxicity in Salmonella typhimurium TA1535 harboring pSK1002 assessed as umu gene induction at 0.016 mg/ml in presence of Sprague-Dawley rat liver S9 fraction after by SOS/umu assay relative to control; format: toxicity, organism-based; conditions: salmonella enterica subsp. enterica serovar typhimurium, read-out: FC
[16] = Genotoxicity in Salmonella typhimurium TA1535 harboring pSK1002 assessed as umu gene induction at 0.063 mg/ml in absence of Sprague-Dawley rat liver S9 fraction after by SOS/umu assay relative to control; format: toxicity, organism-based; conditions: salmonella enterica subsp. enterica serovar typhimurium, read-out: FC
[17] = Cytotoxicity against human HepG2A16 cells by MTT assay; format: cell-based
Procedure, shortened: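 MTT viability assay on HepG2-A16 cells, giving CC50 values.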

[18] = Genotoxicity in Salmonella typhimurium TA1535 harboring pSK1002 assessed as umu gene induction at 0.001 mg/ml in absence of Sprague-Dawley rat liver S9 fraction after by SOS/umu assay relative to control; format: toxicity, organism-based; conditions: salmonella enterica subsp. enterica serovar typhimurium, read-out: FC
[19] = Genotoxicity in Salmonella typhimurium TA1535 harboring pSK1002 assessed as survival at 0.031 mg/ml in absence of Sprague-Dawley rat liver S9 fraction after by SOS/umu assay relative to control; format: toxicity, organism-based; conditions: salmonella enterica subsp. enterica serovar typhimurium, read-out: Survival
[20] = Genotoxicity in Salmonella typhimurium TA1535 harboring pSK1002 assessed as survival at 0.016 mg/ml in presence of Sprague-Dawley rat liver S9 fraction after by SOS/umu assay relative to control; format: toxicity, organism-based; conditions: salmonella enterica subsp. enterica serovar typhimurium, read-out: Survival
[21] = Genotoxicity in Salmonella typhimurium TA1535 harboring pSK1002 assessed as umu gene induction at 0.004 mg/ml in presence of Sprague-Dawley rat liver S9 fraction after by SOS/umu assay relative to control; format: toxicity, organism-based; conditions: salmonella enterica subsp. enterica serovar typhimurium, read-out: FC
[22] = Genotoxicity in Salmonella typhimurium TA1535 harboring pSK1002 assessed as umu gene induction at 0.063 mg/ml in presence of Sprague-Dawley rat liver S9 fraction after by SOS/umu assay relative to control; format: toxicity, organism-based; conditions: salmonella enterica subsp. enterica serovar typhimurium, read-out: FC
[23] = Genotoxicity in Salmonella typhimurium TA1535 harboring pSK1002 assessed as umu gene induction at 0.125 mg/ml in presence of Sprague-Dawley rat liver S9 fraction after by SOS/umu assay relative to control; format: toxicity, organism-based; conditions: salmonella enterica subsp. enterica serovar typhimurium, read-out: FC
[24] = Genotoxicity in Salmonella typhimurium TA1535 harboring pSK1002 assessed as survival at 0.125 mg/ml in presence of Sprague-Dawley rat liver S9 fraction after by SOS/umu assay relative to control; format: toxicity, organism-based; conditions: salmonella enterica subsp. enterica serovar typhimurium, read-out: Survival
[25] = Genotoxicity in Salmonella typhimurium TA1535 harboring pSK1002 assessed as umu gene induction at 0.002 mg/ml in absence of Sprague-Dawley rat liver S9 fraction after by SOS/umu assay relative to control; format: toxicity, organism-based; conditions: salmonella enterica subsp. enterica serovar typhimurium, read-out: FC
[26] = Genotoxicity in Salmonella typhimurium TA1535 harboring pSK1002 assessed as umu gene induction at 0.002 mg/ml in presence of Sprague-Dawley rat liver S9 fraction after by SOS/umu assay relative to control; format: toxicity, organism-based; conditions: salmonella enterica subsp. enterica serovar typhimurium, read-out: FC
[27] = Genotoxicity in Salmonella typhimurium TA1535 harboring pSK1002 assessed as umu gene induction at 0.016 mg/ml in absence of Sprague-Dawley rat liver S9 fraction after by SOS/umu assay relative to control; format: toxicity, organism-based; conditions: salmonella enterica subsp. enterica serovar typhimurium, read-out: FC
Plasmodium falciparum [28] = assay: Antiplasmodial activity against chloroquine-sensitive Plasmodium falciparum 3D7 by [3H]-hypoxanthine incorporation assay; format: functional, organism-based; procedure, shortened: as §1
[29] = Genotoxicity in Salmonella typhimurium TA1535 harboring pSK1002 assessed as survival at 0.008 mg/ml in presence of Sprague-Dawley rat liver S9 fraction after by SOS/umu assay relative to control; format: toxicity, organism-based; conditions: salmonella enterica subsp. enterica serovar typhimurium, read-out: Survival

| SMILES | viability at 0.063 mg/ml [1] | viability at 0.016 mg/ml [2] | viability at 0.004 mg/ml [3] | fold induction at 0.008 mg/ml [4] | viability at 0.031 mg/ml [5] | IC50 (Plasmodium falciparum [6]) | fold induction at 0.125 mg/ml [7] | viability at 0.008 mg/ml [8] | viability at 0.004 mg/ml [9] | viability at 0.125 mg/ml [10] | fold induction at 0.031 mg/ml [11] | fold induction at 0.031 mg/ml [12] | viability at 0.001 mg/ml [13] | fold induction at 0.016 mg/ml [15] | fold induction at 0.063 mg/ml [16] | fold induction at 0.001 mg/ml [18] | viability at 0.031 mg/ml [19] | viability at 0.016 mg/ml [20] | fold induction at 0.004 mg/ml [21] | fold induction at 0.063 mg/ml [22] | other results |
| --- | --- | --- | --- | --- | --- | --- | --- | --- | --- | --- | --- | --- | --- | --- | --- | --- | --- | --- | --- | --- | --- |
| COc1ccccc1N1CCN(CCC(O)c2ccc(F)c3ccccc23)CC1 (configuration not stated) | 88.4% | 63% | 102% | 1 | 129% | 220 nM | 0.9 | 67.1% | 66.5% | 55.9% | 1.3 | 0.6 | 70.5% | 1 | 0.9 | 1.3 | 58.4% | 92.4% | 0.8 | 0.7 | selectivity ratio [14]: 138; CC50 ([17]; HepG2A16 cells): 30400 nM; fold induction at 0.125 mg/ml [23]: 0.7; viability at 0.125 mg/ml [24]: 84.4%; fold induction at 0.002 mg/ml [25]: 1.5; fold induction at 0.002 mg/ml [26]: 1; fold induction at 0.016 mg/ml [27]: 1.3; IC50 (Plasmodium falciparum [28]; Plasmodium falciparum, 3D7): 70 nM; viability at 0.008 mg/ml [29]: 99.1% |
| OC(CCN1CC=C(c2ccc(F)cc2)CC1)c1ccc2c(c1)OCO2 (configuration not stated) | 105% | 92.5% | 105% | 1 | 137% | 1700 nM | 0.8 | 128% | 114% | 116% | 0.8 | 0.7 | 131% | 1 | 0.9 | 0.5 | 113% | 92% | 0.9 | 0.9 | selectivity ratio [14]: 97; CC50 ([17]; HepG2A16 cells): 165000 nM; fold induction at 0.125 mg/ml [23]: 1; viability at 0.125 mg/ml [24]: 99.6%; fold induction at 0.002 mg/ml [25]: 0.8; fold induction at 0.002 mg/ml [26]: 1; fold induction at 0.016 mg/ml [27]: 0.9; IC50 (Plasmodium falciparum [28]; Plasmodium falciparum, 3D7): 17400 nM; viability at 0.008 mg/ml [29]: 96% |
| OC(CCN1CCN(c2ccccc2C(F)(F)F)CC1)c1ccc(F)c2ccccc12 (stereo in doubt; 55) | 90.8% | 94.7% | 108% | 0.2 | 101% | 150 nM | 0.3 | 68.7% | 52.1% | 167% | 0.4 | 0.7 | 43.3% | 1.1 | 0.2 | 0.7 | 127% | 73.9% | 0.5 | 0.8 | Ratio CC50/IC50 [14]: 183; CC50 [17]: 27500 nM; fold induction at 0.125 mg/ml [23]: 0.7; viability at 0.125 mg/ml [24]: 100%; fold induction at 0.002 mg/ml [25]: 0.8; fold induction at 0.002 mg/ml [26]: 0.5; fold induction at 0.016 mg/ml [27]: 0.6; IC50 (Plasmodium falciparum [28]): 160 nM; viability at 0.008 mg/ml [29]: 121% |
